According to paper PMC5028261 (Neurochemistry international, 2016):
Read-outs that look alike come from different tables or passages of the source.

Key:
[1] = system: CNS neurons in mixed retinal culture; conditions: ref Geiger et al., 2002; cited from earlier work
[2] = Superoxide detection by EPR with spin trap DEPMPO; format: biochemical; conditions: for reducing activity by EPR spectroscopy: converts superoxide adduct of the spin trap to hydroxyl adduct; for effect on EPR spectra of superoxide adduct of DEPMPO: xanthine/xanthine oxidase
Outline: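 Superoxide is generated from hypoxanthine (200 μM) and xanthine oxidase (0.0025 U/mL) with the spin trap DEPMPO present. A hydroxyl-adduct reference spectrum comes from a Fenton reaction: FeSO4 (100 μM), diethylenetriaminepentaacetic acid (100 μM) and H2O2 (1 mM) with DEPMPO (100 mM). Superoxide- and hydroxyl-DEPMPO adducts are recorded by EPR at room temperature, 9.85 GHz.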

[3] = Cell-free disulfide reduction of DTNB; format: biochemical; conditions: for reduction of disulfides in cell-free assays: non-deprotected (borane-complexed) forms
[4] = system: RGCs and retinal endothelial cells; conditions: ref Schlieve et al., 2006; cited from earlier work
rat [5] = conditions: rat experimental glaucoma; ref Almasieh et al., 2011; cited from earlier work
[6] = Superoxide scavenging, xanthine/xanthine oxidase with hydroethidine fluorescence; format: biochemical; conditions: 1, 10, 100 μM, compared to PEG-SOD control
rat [7] = conditions: rat optic nerve transection; ref Almasieh et al., 2011; cited from earlier work
[8] = Accelerated stability of solid compound by HPLC; format: physicochemical
[9] = octanol/water, room temperature
[10] = over 72 hours, HPLC
RGC-5 cells = format: cell-based; conditions: one hour, DSSA alone 22.3 ± 0.2, mean ± SEM of 3 experiments
rats [11] = conditions: ref Hampton Research, 2016, cited from earlier work
neurons after axotomy = conditions: in vivo; ref Geiger et al., 2002; cited from earlier work
rats [12] = conditions: ref Swanson et al., 2005; cited from earlier work

Compound | reducing activity by EPR spectroscopy [2] | effect on EPR spectra of superoxide adduct of DEPMPO [2] | reduction of disulfides in cell-free assays [3] | neuroprotection in vivo (rat [5]) | superoxide scavenging (2-hydroxyethidium fluorescence) [6] | neuroprotection in vivo (rat [7]) | peak area, % of control ([8]; 40°C, 37 days) [%] | peak area, % of control ([8]; 40°C, 125 days) [%] | peak area, % of control ([8]; 60°C, 37 days) [%] | peak area, % of control ([8]; 60°C, 125 days) [%] | mean cell fluorescence intensity (DSSA-1) (RGC-5 cells; 10 μM) | also measured
O[C@@H](CS)[C@@H](O)CS (racemic) [DTT, dithiothreitol] | – | – | – | – | – | – | – | – | – | – | – | in vitro survival of CNS neurons [1]: can increase in vitro survival
COC(=O)CCP(CCC(=O)OC)c1ccccc1 [P1, bis(3-propionic acid methyl ester) phenylphosphine] | strong reducing activity | did not diminish the spectra of superoxide | – | – | – | – | – | – | – | – | – | –
COC(=O)CCP(c1ccccc1)c1ccccc1 [P2, (3-propionic acid methyl ester)diphenylphosphine] | strong reducing activity | did not diminish the spectra of superoxide | – | – | – | – | – | – | – | – | – | –
[BH3-][P+](CCC(=O)OC)(c1ccccc1)c1ccccc1 [PB2, (3-propionic acid methyl ester) diphenylphosphine-borane complex] | – | – | did not reduce disulfides | neuroprotective | did not appreciably scavenge superoxide | neuroprotective | 100 | 86 | 100 | 14 | 36.6 ± 0.2 | reducing capability towards DTNB ([3]; borane removed with DABCO, pH 7, compared with DTT and TCEP): reduced disulfides more effectively than DTT or TCEP; no toxicity up to (concentration) [4]: 100 µM; calculated half-life ([8]; 20°C, extrapolation using the Arrhenius equation): 18 years; log Poct/wat [9]: 1.1; solubility in water [10]: 3.7 µM
O=C(O)CCP(CCC(=O)O)CCC(=O)O [TCEP, tris(2-carboxyethyl)phosphine] | – | – | – | – | – | – | – | – | – | – | – | LD50 (rats [11]; i.p injection): greater than 1024 mg/kg; LD50 (rats [11]; rats dosed orally): 3500 mg/kg; mean cell fluorescence intensity (DSSA-1) (RGC-5 cells; 1 mM): 25.6 ± 0.2; neuronal death after axotomy (neurons after axotomy): prevents neuronal death; neuronal death after optic nerve crush (rats [12]): prevents neuronal death
bis(3-propionic acid methyl ester) phenylphosphine-borane complex [PB1] | – | – | did not reduce disulfides | neuroprotective | did not appreciably scavenge superoxide | neuroprotective | 80 | 58 | 72 | 12 | 26.7 ± 0.3 | –
